Converted amounts (≈) assume the structure as drawn.
Tests used:
[1] = test system: Streptococcus pneumoniae; assay: Antibacterial activity against Streptococcus pneumoniae MTCC 1936 after 24 hrs by micro-broth dilution method; format: functional; settings: MTCC 1936, 24 h
[2] = test system: Clostridium tetani; assay: Antibacterial activity against Clostridium tetani MTCC 449 after 24 hrs by micro-broth dilution method; format: functional; settings: MTCC 449, 24 h
[3] = test system: Bacillus subtilis; assay: Antibacterial activity against Bacillus subtilis MTCC 441 after 24 hrs by micro-broth dilution method; format: functional; settings: MTCC 441, 24 h
[4] = test system: Salmonella typhi; assay: Antibacterial activity against Salmonella typhi MTCC 98 after 24 hrs by micro-broth dilution method; format: functional, Salmonella enterica subsp. enterica serovar Typhi; settings: Salmonella enterica, MTCC 98, 24 h
[5] = test system: Vibrio cholerae; assay: Antibacterial activity against Vibrio cholerae MTCC 3906 after 24 hrs by micro-broth dilution method; format: functional; settings: MTCC 3906, 24 h
[6] = test system: Escherichia coli; assay: Antibacterial activity against Escherichia coli MTCC 443 after 24 hrs by micro-broth dilution method; format: functional; settings: MTCC 443, 24 h
[7] = test system: Aspergillus fumigatus; assay: Antifungal activity against Aspergillus fumigatus MTCC 3008 after 48 hrs by micro-broth dilution method; format: functional
[8] = test system: Candida albicans; assay: Antifungal activity against Candida albicans MTCC 227 after 48 hrs by micro-broth dilution method; format: functional
[9] = test system: Mycobacterium tuberculosis; assay: Antitubercular activity against Mycobacterium tuberculosis H37Rv at 250 ug/mL; format: functional; settings: read-out: GI
How it was run: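 M. tuberculosis H37Rv tested on conventional L.J. (Löwenstein–Jensen) medium; activity read as percent growth inhibition.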

[10] = Antioxidant activity assessed as ascorbic acid equivalent/100g at 200 ug/mL by FRAP assay; format: functional
[11] = test system: Mycobacterium tuberculosis; assay: Antitubercular activity against Mycobacterium tuberculosis H37Rv at > 256 ug/mL; format: functional

Compound	MIC [1]	MIC [2]	MIC [3]	MIC [4]	MIC [5]	MIC [6]	MIC ([7]; MTCC 3008, 48 h)	MIC ([8]; MTCC 227, 48 h)	inhibition of growth at 250 µg/mL [9]	Activity [10]	growth inhibition (GI) [11]	MIC [7]	MIC [8]
C=CCn1c(=O)c(C2Nc3ccccc3NC3=C2C(=O)CC(C)(C)C3)cc2ccc(C)cc21 (centres undefined)	> 250 µg/mL	250 µg/mL (≈ 569 µM)	250 µg/mL (≈ 569 µM)	250 µg/mL (≈ 569 µM)	> 250 µg/mL	250 µg/mL (≈ 569 µM)	> 250 µg/mL	> 250 µg/mL	91%	270 mmol			
C=CCN1c2ccccc2NC2=C(C(=O)CC(C)(C)C2)C1c1cc2cc(C)ccc2n(CC=C)c1=O (centres undefined)	250 µg/mL (≈ 521 µM)	250 µg/mL (≈ 521 µM)	> 250 µg/mL	200 µg/mL (≈ 417 µM)	> 250 µg/mL	100 µg/mL (≈ 208 µM)	250 µg/mL (≈ 521 µM)	> 250 µg/mL	< 50%	292 mmol			
C=CCN1c2ccccc2NC2=C(C(=O)CC(C)(C)C2)C1c1cc2ccc(Cl)cc2n(CC=C)c1=O (centres undefined)	> 250 µg/mL	500 µg/mL (≈ 1000 µM)	> 250 µg/mL	> 250 µg/mL	500 µg/mL (≈ 1000 µM)	> 250 µg/mL	> 250 µg/mL	> 250 µg/mL	< 50%	401 mmol			
COC1=CC(=O)C[C@@H](C)[C@]12Oc1c(Cl)c(OC)cc(OC)c1C2=O [GRISEOFULVIN]							100 µg/mL (≈ 283 µM)	500 µg/mL (≈ 1420 µM)					
CCn1cc(C(=O)O)c(=O)c2cc(F)c(N3CCNCC3)cc21 [NORFLOXACIN]	10 µg/mL (≈ 31.3 µM)	50 µg/mL (≈ 157 µM)	100 µg/mL (≈ 313 µM)	10 µg/mL (≈ 31.3 µM)	10 µg/mL (≈ 31.3 µM)	10 µg/mL (≈ 31.3 µM)							
OC(Cn1cncn1)(Cn1cncn1)c1ccc(F)cc1F [FLUCONAZOLE]											99%		
C=CCN1c2ccccc2NC2=C(C(=O)CC(C)(C)C2)C1c1cc2ccc(C)cc2n(CC=C)c1=O (centres undefined)	250 µg/mL (≈ 521 µM)	250 µg/mL (≈ 521 µM)	250 µg/mL (≈ 521 µM)	250 µg/mL (≈ 521 µM)	> 250 µg/mL	200 µg/mL (≈ 417 µM)	> 250 µg/mL	> 250 µg/mL	67%	358 mmol			
Cc1ncc([N+](=O)[O-])n1CCO [METRONIDAZOLE]											99%		
C=CCN1c2ccccc2NC2=C(C(=O)CCC2)C1c1cc2cc(C)ccc2n(CC=C)c1=O (centres undefined)	> 250 µg/mL	250 µg/mL (≈ 554 µM)	200 µg/mL (≈ 443 µM)	250 µg/mL (≈ 554 µM)	250 µg/mL (≈ 554 µM)	250 µg/mL (≈ 554 µM)	250 µg/mL (≈ 554 µM)	> 250 µg/mL	< 50%	499 mmol			
O=C(O)c1cn(C2CC2)c2cc(N3CCNCC3)c(F)cc2c1=O [CIPROFLOXACIN]	50 µg/mL (≈ 151 µM)			25 µg/mL (≈ 75.4 µM)	25 µg/mL (≈ 75.4 µM)	25 µg/mL (≈ 75.4 µM)							
C=CCn1c(=O)c(C2Nc3ccccc3NC3=C2C(=O)CC(C)(C)C3)cc2ccccc21 (centres undefined)	> 250 µg/mL	200 µg/mL (≈ 470 µM)	> 250 µg/mL	> 250 µg/mL	> 250 µg/mL	200 µg/mL (≈ 470 µM)	> 250 µg/mL	> 250 µg/mL	< 50%	324 mmol			
O=C(N[C@H](CO)[C@H](O)c1ccc([N+](=O)[O-])cc1)C(Cl)Cl [CHLORAMPHENICOL]	50 µg/mL (≈ 155 µM)	50 µg/mL (≈ 155 µM)	50 µg/mL (≈ 155 µM)	50 µg/mL (≈ 155 µM)	50 µg/mL (≈ 155 µM)	50 µg/mL (≈ 155 µM)							
CC1(C)S[C@@H]2[C@H](NC(=O)[C@H](N)c3ccccc3)C(=O)N2[C@H]1C(=O)O [AMPICILLIN]	100 µg/mL (≈ 286 µM)	250 µg/mL (≈ 715 µM)	250 µg/mL (≈ 715 µM)	100 µg/mL (≈ 286 µM)	100 µg/mL (≈ 286 µM)	100 µg/mL (≈ 286 µM)							
C=CCn1c(=O)c(C2Nc3ccccc3NC3=C2C(=O)CCC3)cc2ccccc21 (centres undefined)	200 µg/mL (≈ 503 µM)	250 µg/mL (≈ 629 µM)	250 µg/mL (≈ 629 µM)	250 µg/mL (≈ 629 µM)	200 µg/mL (≈ 503 µM)	200 µg/mL (≈ 503 µM)	> 250 µg/mL	> 250 µg/mL	< 50%	347 mmol			
NYSTATIN												100 µg/mL	100 µg/mL
C=CCn1c(=O)c(C2Nc3ccccc3NC3=C2C(=O)CC(C)(C)C3)cc2cc(C)ccc21 (centres undefined)	250 µg/mL (≈ 569 µM)	500 µg/mL (≈ 1140 µM)	200 µg/mL (≈ 455 µM)	250 µg/mL (≈ 569 µM)	250 µg/mL (≈ 569 µM)	> 250 µg/mL	250 µg/mL (≈ 569 µM)	> 250 µg/mL	96%	462 mmol			
C=CCN1c2ccccc2NC2=C(C(=O)CCC2)C1c1cc2ccccc2n(CC=C)c1=O (centres undefined)	100 µg/mL (≈ 229 µM)	200 µg/mL (≈ 457 µM)	100 µg/mL (≈ 229 µM)	250 µg/mL (≈ 571 µM)	100 µg/mL (≈ 229 µM)	> 250 µg/mL	250 µg/mL (≈ 571 µM)	> 250 µg/mL	51%	389 mmol			
C=CCn1c(=O)c(C2Nc3ccccc3NC3=C2C(=O)CCC3)cc2cc(C)ccc21 (centres undefined)	> 250 µg/mL	100 µg/mL (≈ 243 µM)	250 µg/mL (≈ 608 µM)	250 µg/mL (≈ 608 µM)	500 µg/mL (≈ 1220 µM)	250 µg/mL (≈ 608 µM)	> 250 µg/mL	> 250 µg/mL	58%	499 mmol			
C=CCn1c(=O)c(C2Nc3ccccc3NC3=C2C(=O)CCC3)cc2ccc(Cl)cc21 (centres undefined)	250 µg/mL (≈ 579 µM)	250 µg/mL (≈ 579 µM)	250 µg/mL (≈ 579 µM)	250 µg/mL (≈ 579 µM)	250 µg/mL (≈ 579 µM)	100 µg/mL (≈ 232 µM)	> 250 µg/mL	> 250 µg/mL	< 50%	490 mmol			
Clc1ccc(COC(Cn2ccnc2)c2ccc(Cl)cc2Cl)c(Cl)c1 (centres undefined) [MICONAZOLE]											99%		
C=CCn1c(=O)c(C2Nc3ccccc3NC3=C2C(=O)CC(C)(C)C3)cc2ccc(Cl)cc21 (centres undefined)	> 250 µg/mL	250 µg/mL (≈ 544 µM)	250 µg/mL (≈ 544 µM)	100 µg/mL (≈ 217 µM)	> 250 µg/mL	250 µg/mL (≈ 544 µM)	> 250 µg/mL	> 250 µg/mL	62%	328 mmol			
C=CCN1c2ccccc2NC2=C(C(=O)CCC2)C1c1cc2ccc(Cl)cc2n(CC=C)c1=O (centres undefined)	> 250 µg/mL	500 µg/mL (≈ 1060 µM)	250 µg/mL (≈ 530 µM)	200 µg/mL (≈ 424 µM)	250 µg/mL (≈ 530 µM)	62.5 µg/mL (≈ 132 µM)	> 250 µg/mL	> 250 µg/mL	76%	361 mmol			
C=CCN1c2ccccc2NC2=C(C(=O)CC(C)(C)C2)C1c1cc2ccccc2n(CC=C)c1=O (centres undefined)	> 250 µg/mL	500 µg/mL (≈ 1070 µM)	> 250 µg/mL	> 250 µg/mL	> 250 µg/mL	250 µg/mL (≈ 537 µM)	> 250 µg/mL	250 µg/mL (≈ 537 µM)	< 50%	266 mmol			
C=CCN1c2ccccc2NC2=C(C(=O)CCC2)C1c1cc2ccc(C)cc2n(CC=C)c1=O (centres undefined)	> 250 µg/mL	500 µg/mL (≈ 1110 µM)	250 µg/mL (≈ 554 µM)	200 µg/mL (≈ 443 µM)	100 µg/mL (≈ 221 µM)	> 250 µg/mL	> 250 µg/mL	250 µg/mL (≈ 554 µM)	64%	382 mmol			
C=CCn1c(=O)c(C2Nc3ccccc3NC3=C2C(=O)CCC3)cc2ccc(C)cc21 (centres undefined)	> 250 µg/mL	500 µg/mL (≈ 1220 µM)	200 µg/mL (≈ 486 µM)	100 µg/mL (≈ 243 µM)	100 µg/mL (≈ 243 µM)	62.5 µg/mL (≈ 152 µM)	250 µg/mL (≈ 608 µM)	> 250 µg/mL	75%	499 mmol			

Source: ChEMBL document CHEMBL2034858, “An efficient one-pot synthesis, structure, antimicrobial and antioxidant investigations of some novel quinolyldibenzo[b,e][1,4]diazepinones” (2012)
